# Measured values from article PMC3656605 (Nature, 2012).
# How the values were obtained:
# [1] = test system: HIF in IDH1 R132H immortalized human astrocytes; type: cell-based; conditions: 21% oxygen, increasing amounts for 16 hours
# Outline: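 Immortalized human astrocytes (passage 10) expressing wild-type or mutant IDH1 were dosed with test compound for 16 h before lysis in 50 mM Tris pH 8.0, 120 mM NaCl, 0.5% NP-40 with protease inhibitors. Extracts were run on 10% SDS-PAGE and transferred to nitrocellulose. Blots were blocked in TBS/5% milk, probed with anti-HIF1α monoclonal antibody, and detected by HRP-secondary chemiluminescence.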
# [2] = molecular target: T1, EglN1 (Homo sapiens, UniProt Q9GZT9); type: biochemical
# T1 sequence (Q9GZT9 whole entry): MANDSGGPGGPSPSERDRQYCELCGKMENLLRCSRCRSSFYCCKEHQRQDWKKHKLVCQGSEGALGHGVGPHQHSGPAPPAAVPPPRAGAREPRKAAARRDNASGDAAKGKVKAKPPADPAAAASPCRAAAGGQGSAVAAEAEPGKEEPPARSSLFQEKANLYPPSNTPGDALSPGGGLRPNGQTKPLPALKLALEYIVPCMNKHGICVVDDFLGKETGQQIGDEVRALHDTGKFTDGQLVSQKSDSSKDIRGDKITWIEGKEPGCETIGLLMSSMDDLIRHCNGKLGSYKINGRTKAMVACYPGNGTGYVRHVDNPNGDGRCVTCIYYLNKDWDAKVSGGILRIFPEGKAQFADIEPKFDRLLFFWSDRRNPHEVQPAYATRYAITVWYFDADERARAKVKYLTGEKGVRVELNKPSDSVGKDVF
# [3] = test system: FIH; assay: Inhibition of FIH, 14CO2 release, synthetic peptide substrate; type: biochemical, human; conditions: in vitro; 10 µM 2-oxo-[1-14C]glutarate
# [4] = test system: Tet1; assay: Inhibition of Tet1, 14CO2 release, double stranded oligonucleotide substrate; type: biochemical, murine; conditions: in vitro; 120 µM 2-oxo-[1-14C]glutarate
# [5] = test system: JMJD2D histone demethylase; assay: JMJD2D histone demethylase activity; type: biochemical; conditions: data not shown; for Inhibition of JMJD2D histone demethylase (in words): in vitro
# [6] = molecular target: T2, EglN2 (Homo sapiens, UniProt Q96KS0); type: biochemical; conditions: standard assay conditions, 10 μM 2-OG
# T2 sequence (Q96KS0 whole entry): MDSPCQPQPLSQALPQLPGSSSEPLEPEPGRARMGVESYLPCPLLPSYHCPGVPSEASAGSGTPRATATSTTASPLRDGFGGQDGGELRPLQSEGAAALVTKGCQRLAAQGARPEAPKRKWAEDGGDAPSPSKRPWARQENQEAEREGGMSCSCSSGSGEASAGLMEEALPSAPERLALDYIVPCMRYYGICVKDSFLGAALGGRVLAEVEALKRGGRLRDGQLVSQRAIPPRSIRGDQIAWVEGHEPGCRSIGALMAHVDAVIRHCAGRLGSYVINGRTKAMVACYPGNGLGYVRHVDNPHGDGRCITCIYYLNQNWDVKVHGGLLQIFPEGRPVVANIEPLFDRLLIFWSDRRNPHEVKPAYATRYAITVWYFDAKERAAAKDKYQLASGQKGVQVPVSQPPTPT
# [7] = molecular target: T1, EglN1; type: biochemical; remark: listed apart in the source
# [8] = test system: collagen P4H-I; assay: Inhibition of collagen P4H-I, 14CO2 release; type: biochemical, human; conditions: in vitro; 100 µM 2-oxo-[1-14C]glutarate
# [9] = test system: collagen P4H-I; type: biochemical, human; conditions: no exogenous 2-OG
# [10] = molecular target: T2, EglN2; type: biochemical; conditions: low mM concentrations, reactions lacking exogenous 2-OG
# [11] = molecular target: EglN3 (Homo sapiens, UniProt Q9H6Z9); type: biochemical; conditions: standard assay conditions, 10 μM 2-OG
# Sequence of EglN3 (Q9H6Z9 whole entry): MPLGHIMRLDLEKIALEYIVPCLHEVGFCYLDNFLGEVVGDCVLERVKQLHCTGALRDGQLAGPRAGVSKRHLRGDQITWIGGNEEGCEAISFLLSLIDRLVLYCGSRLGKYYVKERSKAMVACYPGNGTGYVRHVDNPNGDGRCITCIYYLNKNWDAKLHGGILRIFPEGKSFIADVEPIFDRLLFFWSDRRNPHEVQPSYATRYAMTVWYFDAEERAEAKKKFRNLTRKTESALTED
# [12] = test system: Tet2; assay: Inhibition of Tet2, 14CO2 release, double stranded oligonucleotide substrate; type: biochemical, murine; conditions: in vitro; 120 µM 2-oxo-[1-14C]glutarate
Compound,Resistance of R132H-expressing cells to the agent (HIF immunoblot) [1],"Prolyl hydroxylation of HIF1α by EglN1 ([2]; increasing R-2HG with 10 μM 2-OG, concentrations as high as 100 mM)","Promotion of EglN1 activity ([2]; low mM concentrations, reactions lacking exogenous 2-OG)",Inhibition of HIF asparaginyl hydroxylase FIH (in words) [3],Inhibition of TET1 methyl cytosine hydroxylase (in words) [4],Promotion of JMJD2D histone demethylase activity [5],Inhibition of JMJD2D histone demethylase (in words) [5],"IC50 ([6]; read-out: IC50, EglN2 inhibition) [mM]",Release of 14CO2 in EglN1 assays ([7]; increasing amounts of R-2HG added to 10 μM 2-oxo-[1-14C]glutarate),Inhibition of collagen prolyl 4-hydroxylases (in words) [8],Promotion of collagen prolyl 4-hydroxylase activity [9],Promotion of EglN2 activity [10],"IC50 ([11]; read-out: IC50, EglN3 inhibition) [mM]",Inhibition of TET2 methyl cytosine hydroxylase (in words) [12],Inhibition of EglN2 (in words) [6],"Inhibition of EglN1 (in words) ([7]; standard assay conditions, 10 μM 2-OG)",Inhibition of EglN3 (in words) [11]
COC(=O)CNC(=O)C(=O)OC [DMOG],relatively resistant,–,–,–,–,–,–,–,–,–,–,–,–,–,–,–,–
"O=C(O)CC[C@@H](O)C(=O)O [R-2HG, R-2-hydroxyglutarate]",–,without decreasing,promoted,inhibit,inhibit,did not promote,inhibit,> 5,progressively decreased,inhibit,did not promote,promoted,> 5,inhibit,–,–,–
"O=C(O)CC[C@H](O)C(=O)O [S-2HG, S-2-hydroxyglutarate]",–,–,–,inhibit,inhibit,–,inhibit,–,–,inhibit,–,–,–,inhibit,micromolar to low millimolar inhibitor,micromolar to low millimolar inhibitor,micromolar to low millimolar inhibitor
